According to ChEMBL document CHEMBL1147968, “Novel lbeta-methylcarbapenems having cyclic sulfonamide moieties: synthesis and evaluation of in vitro antibacterial activity” (2007):
≈ marks a conversion by molar mass, not a printed value.

What was measured:
Type in all cases: functional
Staphylococcus aureus = assay: Antibacterial activity against Staphylococcus aureus 1218 after 18 to 24 hrs by agar dilution method
Method in brief: (§1)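 MICs were determined by agar dilution on test agar. An overnight tryptosoy broth culture was diluted in the same broth to about 10⁶ cells/mL and spotted with an inoculating device onto agar containing serial twofold dilutions of compound. Plates were incubated at 37 °C for 18–20 h, and the MIC was the lowest concentration with no visible growth.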

Staphylococcus = assay: Antibacterial activity against coagulase negative Staphylococcus after 18 to 24 hrs by agar dilution method
Method in brief: (§2)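 Agar dilution on test agar holding serial twofold dilutions of compound. Overnight tryptosoy broth cultures were diluted in the same broth to about 10⁶ cells/mL and spotted with an inoculating device. Plates were incubated at 37 °C for 18–20 h.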

Enterococcus faecalis = assay: Antibacterial activity against Enterococcus faecalis 2347 after 18 to 24 hrs by agar dilution method; method in brief: as §1
Streptococcus pyogenes = assay: Antibacterial activity against Streptococcus pyogenes 9889 after 18 to 24 hrs by agar dilution method; method in brief: as §2
Streptococcus agalactiae = assay: Antibacterial activity against Streptococcus agalactiae 32 after 18 to 24 hrs by agar dilution method; method in brief: as §1
Streptococcus pneumoniae = assay: Antibacterial activity against Streptococcus pneumoniae 0025 after 18 to 24 hrs by agar dilution method; method in brief: as §1
Haemophilus influenzae = assay: Antibacterial activity against Haemophilus influenzae 1210 after 18 to 24 hrs by agar dilution method; method in brief: as §1
Escherichia coli = assay: Antibacterial activity against Escherichia coli 04 after 18 to 24 hrs by agar dilution method; method in brief: as §1
Klebsiella pneumoniae = assay: Antibacterial activity against Klebsiella pneumoniae 523 after 18 to 24 hrs by agar dilution method; method in brief: as §1
Citrobacter freundii = assay: Antibacterial activity against Citrobacter freundii 323 after 18 to 24 hrs by agar dilution method; method in brief: as §1
Enterobacter cloacae = assay: Antibacterial activity against Enterobacter cloacae 34 after 18 to 24 hrs by agar dilution method; method in brief: as §1
Serratia marcescens = assay: Antibacterial activity against Serratia marcescens 3349 after 18 to 24 hrs by agar dilution method; method in brief: as §1
Acinetobacter baumannii = assay: Antibacterial activity against Acinetobacter baumannii 2289 after 18 to 24 hrs by agar dilution method; method in brief: as §1
Pseudomonas aeruginosa = assay: Antibacterial activity against Pseudomonas aeruginosa 5455 after 18 to 24 hrs by agar dilution method; method in brief: as §1

MIC (Staphylococcus aureus): 3.12 µg/mL (≈ 6.97 µM)
MIC (Staphylococcus): 0.098 µg/mL (≈ 0.219 µM)
MIC (Enterococcus faecalis): 6.25 µg/mL (≈ 14 µM)
MIC (Streptococcus pyogenes): 0.02 µg/mL (≈ 0.0447 µM)
MIC (Streptococcus agalactiae): 0.02 µg/mL (≈ 0.0447 µM)
MIC (Streptococcus pneumoniae): 0.013 µg/mL (≈ 0.029 µM)
MIC (Haemophilus influenzae): 6.25 µg/mL (≈ 14 µM)
MIC (Escherichia coli): 0.049 µg/mL (≈ 0.109 µM)
MIC (Klebsiella pneumoniae): 0.098 µg/mL (≈ 0.219 µM)
MIC (Citrobacter freundii): 0.195 µg/mL (≈ 0.436 µM)
MIC (Enterobacter cloacae): 0.098 µg/mL (≈ 0.219 µM)
MIC (Serratia marcescens): 0.198 µg/mL (≈ 0.442 µM)
MIC (Acinetobacter baumannii): 12.5 µg/mL (≈ 27.9 µM)
MIC (Pseudomonas aeruginosa): 12.5 µg/mL (≈ 27.9 µM)
SMILES: C[C@@H](O)C1C(=O)N2C(C(=O)O)=C(S[C@@H]3CN[C@H](CN4CCOS4(=O)=O)C3)[C@H](C)C12 (some centres undefined)
